# High-throughput results as filed in PubChem.
# Sampled rows, rich in hits. Any-hit rate of the full collection: about 1.9%.
# b-catenin transl: beta-catenin nuclear translocation modulation | HeLa beta-catenin nuclear translocation, immunofluorescence imaging | nuclear translocation activity, % at 5 µM | 190,000 compounds, 0.3% hits | AID 1665;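 active = nuclear translocation activity above 50% at 5 µM, with a well cell count of 50 or more; inconclusive = wells under 50 cells across six images, flagged as toxic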;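 note: per-cell ratio of nuclear to cytoplasmic median beta-catenin stain intensity; plate controls were DMSO negative control for no effect and GSK-3 inhibitor IX positive control for full effect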
#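 Test system: HeLa cells, endogenous beta-catenin; Compound: single 5 µM dose plus 0.02–20 µM confirmation series; Times: compound exposure 24 h at 37°C; Signal: fluorescence imaging of beta-catenin antibody stain plus DAPI; Read-out: % activation, nuclear-to-cytoplasmic median beta-catenin signal ratio per cell.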
# Furin inh: human furin inhibition. P09958. purified furin, fluorogenic substrate cleavage. inhibition, % at 20 µM or 30 µM. 220,000 compounds, 0.061% hits; in the data active = inhibition above about 25%
# Target sequence (P09958 108-714 limits assumed): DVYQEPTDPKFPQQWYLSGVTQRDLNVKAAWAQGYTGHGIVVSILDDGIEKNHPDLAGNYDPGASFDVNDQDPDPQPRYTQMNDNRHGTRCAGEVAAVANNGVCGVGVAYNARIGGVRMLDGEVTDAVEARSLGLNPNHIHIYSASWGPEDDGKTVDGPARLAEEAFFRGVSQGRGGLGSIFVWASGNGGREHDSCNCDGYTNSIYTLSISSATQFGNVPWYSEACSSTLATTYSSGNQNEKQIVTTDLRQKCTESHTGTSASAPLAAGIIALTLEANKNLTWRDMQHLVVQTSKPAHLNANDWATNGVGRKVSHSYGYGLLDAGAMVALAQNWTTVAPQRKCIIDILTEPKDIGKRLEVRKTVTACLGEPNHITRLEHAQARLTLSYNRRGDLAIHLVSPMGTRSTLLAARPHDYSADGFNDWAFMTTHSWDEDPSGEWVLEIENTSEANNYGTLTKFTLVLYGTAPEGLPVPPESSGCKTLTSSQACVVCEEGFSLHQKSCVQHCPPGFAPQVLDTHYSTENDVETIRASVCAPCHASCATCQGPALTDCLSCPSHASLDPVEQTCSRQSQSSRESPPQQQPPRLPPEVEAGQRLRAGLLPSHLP
# Ins promoter up: MIN6 insulin promoter up-regulation. z-score at 5 µM. 190,000 compounds, 0.3% hits. MIN6 insulin promoter-GFP reporter, high-content imaging; stronger effect = higher value. AID 1625;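 active = z-score above 3 at 5 µM with at least 500 cells counted in the well; inconclusive = wells under 500 cells, flagged as cytotoxic or low count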
# Autophagy mod: alters autophagy in cells | MEF GFP-LC3 puncta imaging; test concentration mostly 10 µM | calls only at 10 µM (by protocol) | 190,000 compounds, 0.98% hits;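 active = percentage of spot-positive cells more than 3 SD above its plate mean, without a fluorescence outlier flag or 80% toxicity; inconclusive = no clear call, values can overlap the other calls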;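 note: spot-positive cell cutoff set from DMSO-treated cells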
# MT stabilize HCS: microtubule stabilizers in HeLa cells | HeLa tubulin immunostaining HCS, 24 h; share of cells brighter than vehicle mean+2SD | % tubulin-high responders, % at 10 µM | 200,000 compounds, 0.83% hits | AID 2205;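 active = plate Z-score above 3 for both tubulin-high and condensed-nucleus cell shares, with cell loss under 80%, at 10 µM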;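 note: anti alpha tubulin signal scored within the nucleus-defined area of each cell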
# HSV replic up: increases HSV replication in cells | HSV replication augmentation in cells, fold increase | maximum fold increase | 220,000 compounds, 0.005% hits; in the data active = maximum fold increase above about 1.5; inconclusive = no clear call, values can overlap the other calls; tested in PC3 cells
# Starred values were filed as active, the others as inactive; i = inactive; ? = inconclusive; · = no result given; + = active, no number.
SMILES,b-catenin transl,Furin inh,Ins promoter up,Autophagy mod,MT stabilize HCS,HSV replic up
Cc1cnc(NC(=O)CCNC(=O)c2ccc([N+](=O)[O-])cc2)s1,-1,-21,-0.37,i,3,i
COc1ccccc1/C=N/N1C(=O)C(CC(=O)Nc2ccc([N+](=O)[O-])cc2OC)SC1=Nc1cccc(C)c1C (centres undefined),0,-10,·,i,19*,i
Cn1cccc1/C=C1\SC(=Nc2cccc(O)c2)NC1=O,1,-8,1.1,·,·,i
CCOC(=O)c1[nH]c(C)c(C(=O)Nc2cc(OC)ccc2OC)c1C,56*,-19,0.14,i,27*,·
COc1cccc(C2=CC(c3ccc(N(C)C)cc3)n3nnnc3N2)c1 (centres undefined),-4,-34,0.02,i,42*,i
COc1ccccc1C1CC(=O)Nc2cc3c(cc21)OCCO3 (centres undefined),-3,14,-1,+,13,i
Cc1ccc(N(CCC(=O)NC(C)(C)C)S(=O)(=O)c2ccc(C)cc2)cc1,0,-20,-0.19,+,2,i
Cc1nn(-c2ccccc2)c2sc(C(=O)NC3CC3)cc12,1,-16,0.05,i,4,i
CCCCN1CC[C@H]2C=CC[C@@H](C(=O)Nc3ccc(Cl)cc3Cl)[C@H]2C1=O,·,·,·,·,·,i
O=C(c1ccc(F)cc1)N1CCN2C(=O)c3ccccc3C12c1ccc(Cl)cc1 (centres undefined),-3,-6,-1.3,i,3,i
CN1C(C(=O)NCCc2cccs2)CC2Cn3c(nc4ccccc43)C21 (centres undefined),0,-21,0.43,·,·,i
COc1ccc(C(=O)Nn2cnnc2)cc1OC,1,0,4.4*,·,·,i
CCNC(=O)C1CC(=O)N(Cc2ccc3c(c2)OCO3)C(=Nc2ccc(F)cc2)S1 (centres undefined),·,32*,-1.4,i,4,i
O=C(/C=C/c1cccs1)N1CCC2(CC1)Oc1ccc(Cl)cc1C(=O)C21CC(c2cccnc2)=NO1 (centres undefined),52*,-24,-1,·,·,i
COc1ccc(C(C)C)cc1S(=O)(=O)n1cnc(C)c1,·,-19,·,i,18*,i
COc1ccc(C2CC(=O)c3cnn(-c4nc(C)cc(C)n4)c3C2)cc1 (centres undefined),9,-14,·,i,40*,i
CC(=O)Nc1cc2ccccc2oc1=O,1,-4,0.28,i,1,i
Cc1cccc(C(=O)Nc2ccc(O)c3c(=O)cc(-c4ccccc4Cl)oc23)c1,·,-14,-0.31,+,4,i
CS(=O)(=O)Nc1cccc(C2=NN(S(C)(=O)=O)C(c3ccc4c(c3)OCO4)C2)c1 (centres undefined),0,-9,1,i,17*,i
O=C(Cn1nnc(-c2ccc(CN3CCOCC3)cc2)n1)N1CCCc2ccccc21,0,2,-1.9,i,3,i
Cc1ccc(CN2C(=O)N/C(=C\c3ccc(N4CCOCC4)cc3)C2=O)cc1,-2,-23,·,i,8,i
O=C(O)c1sc2cc(C(F)(F)F)cnc2c1-c1ccccc1,·,-25,·,i,2,i
N#C/C(=C\c1ccc(N2CCOCC2)o1)c1ccccc1,1,-3,·,i,5,i
Cc1cc(C)n(Cc2ccc(F)cc2)c(=O)c1C#N,1,-19,0.84,i,4,i
Cc1cc(NC(=O)c2noc3c2CCCCC3)no1,2,-20,-0.33,i,3,i
SMILES,b-catenin transl,Furin inh,Ins promoter up,Autophagy mod,MT stabilize HCS,HSV replic up
Cc1ccc(C(=O)N2CCN(c3cccc(Cl)c3)CC2)cc1C,19,-16,0.73,i,24*,i
CCCOP(=O)(OCCC)C1(Nc2ccc(C)cc2)CCCCC1,0,26*,-0.71,i,3,·
Cc1nc(C)c2c(=O)cc(-c3ccccc3)[nH]c2n1,38,-20,0.34,i,43*,i
COC(=O)c1ccc(Oc2cc(C)nc(-n3nc(C)cc3C)n2)cc1,·,-13,·,i,20*,i
CCN(CC)S(=O)(=O)c1ccc(N2CCOCC2)c(NS(=O)(=O)c2cc(C(C)(C)C)ccc2C)c1,3,-9,-1.4,i,2,i
Cc1cc(N2CCN(C)CC2)ccc1NC(=O)c1c2c(nc3ccccc13)CCN(Cc1ccccc1)C2,-3,1,-5.2,?,3,·
CCCCC(=O)Nc1ccc(C(=O)Nc2ccc(S(=O)(=O)Nc3nccc(C)n3)cc2)cc1,1,-8,0.17,i,5,i
CCOC(=O)Cn1c(=O)c(-c2ccccc2N)nc2ccccc21,-1,-15,-0.09,·,·,i
CC(C)C(=O)N1CCN(c2ccc(NC(=O)c3ccc([N+](=O)[O-])o3)cc2Cl)CC1,7,-9,0.26,i,53*,i
Brc1ccc(-c2csc(-c3c[nH]c4ccccc34)n2)cc1,1,-19,-0.3,i,3,i
Cc1ccc(S(=O)(=O)N/N=C/c2ccccc2O)cc1[N+](=O)[O-],-1,-18,-0.31,+,3,i
O=C(N/N=C/c1cccs1)c1cc(C2CC2)nc2ccccc12,61*,4,-0.03,i,17*,i
CC(=O)Nc1cccc(NC(=O)CSc2nnnn2-c2ccc3c(c2)OCO3)c1,0,-23,-0.01,·,·,i
Cc1ccc(N=C2NC(=O)/C(=C/c3cn(C)c4ccccc34)S2)cc1C,20,-7,3*,i,12,·
Cc1cc2c(c(/C=C/C(=O)c3ccccc3)c1)OC1(C=C2)Oc2ccccc2C(=O)N1C (centres undefined),-5,-26,-2.1,i,10,i
Cc1ccc(NC(=O)CSc2nnc(-c3ccco3)c(-c3ccco3)n2)cc1,97*,-6,-0.36,i,29*,i
CC(/C=N/NC(=O)c1cc(-c2ccc(C)s2)[nH]n1)=C\c1ccccc1,1,-21,-0.03,i,28*,i
CCc1cccc(CC)c1N(COC)C(=O)Cn1nnc2ccccc21,-7,-13,-0.86,i,3,i
CN1C(C(=O)NCc2cccc(C(F)(F)F)c2)CC2Cn3c(nc4cc5ccccc5cc43)C21 (centres undefined),-1,-24,-0.62,·,·,i
CCN1C(=O)/C(=C2\C=Cc3cc(C)ccc3N2CC)OC1=S,-2,-18,0.45,+,4,i
OCCNCC(O)Cn1ccc2ccccc21 (centres undefined),·,-7,-0.27,i,2,i
N#C[C@H]1[C@H](c2ccccc2)[C@](C#N)(C(=O)c2ccccc2)[C@@H]2C=Cc3ccccc3N21,78*,4,0.7,i,25*,·
Cc1ccc(C(=O)Nc2cc3ccccc3oc2=O)cc1,84*,-36,0.36,i,33*,i
COc1ccc(O[C@H]2C=C[C@@H](c3ccccc3)O[C@@H]2CO/N=C(\C)CCN2CCCCc3nc(C)c(C)cc32)cc1,0,-5,-0.63,+,2,·
